The target in one experiment is Carbonic anhydrase 12 (Homo sapiens, UniProt O43570). Briefly: Inhibition of human CA12 preincubated for 15 mins by phenol red dye based stopped flow CO2 hydration assay.
Experiment [1] has as its system Mus musculus. Description: Antihyperalgesic activity in CFA induced CD-1 albino mouse assessed as inhibition of thermal hyperalgesia by measuring licking latency at 330 mg/kg, po measured after 20 to 100 mins by hot plate test. To be noted: time 20-100 min. Type of experiment: functional, organism-based. An outline of the steps: (§1)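 Hot plate test before dosing and every 20 min after. Time (s) to first hind-paw licking recorded. Mean of 6 mice from 2 experimental sets; compared with pretest (0 min) and vehicle controls.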
Background: Thermal pain tests record how soon the animal reacts.

The target of the next experiment is Carbonic anhydrase 4 (Homo sapiens, UniProt P22748). Briefly: Inhibition of human CA4 preincubated for 15 mins by phenol red dye based stopped flow CO2 hydration assay.
Chain of Carbonic anhydrase 4 (P22748 whole entry): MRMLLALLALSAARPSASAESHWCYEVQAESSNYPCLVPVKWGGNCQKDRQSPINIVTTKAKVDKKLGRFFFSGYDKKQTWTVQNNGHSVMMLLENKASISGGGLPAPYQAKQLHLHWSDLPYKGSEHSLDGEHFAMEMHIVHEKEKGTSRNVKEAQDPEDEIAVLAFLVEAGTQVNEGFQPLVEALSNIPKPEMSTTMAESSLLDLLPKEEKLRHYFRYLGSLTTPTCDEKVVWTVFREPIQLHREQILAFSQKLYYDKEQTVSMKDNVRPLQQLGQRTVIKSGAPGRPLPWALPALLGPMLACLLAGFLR
Experiment [2] concerns Mus musculus. Briefly: Antihyperalgesic activity in CFA induced CD-1 albino mouse assessed as inhibition of mechanical allodynia by measuring paw withdrawal threshold at 330 mg/kg, po measured after 20 to 100 mins by von frey test. Type of experiment: functional, organism-based. To be noted: time 20-100 min. An outline of the steps: (§2)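 Von Frey testing before dosing and every 20 min afterward. Read-out is the weight (g) the animal tolerated on the paw. Mean of 6 mice from 2 experimental sets; compared with pretest (0 min) and with vehicle-treated controls.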

The subject of experiment [3] is Mus musculus. Briefly: Antihyperalgesic activity in CFA induced CD-1 albino mouse assessed as inhibition of mechanical hyperalgesia by measuring paw withdrawal latency at 220 mg/kg, po measured every 20 mins by paw pressure test. Type of experiment: functional, organism-based. The essentials: (§3)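 Mechanical hyperalgesia measured by Paw Pressure test before dosing and every 20 min afterward, as paw-withdrawal latency (s). Values are means of 6 mice over 2 experimental sets; statistics vs pretest (0 min) and vs vehicle-treated controls.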

A further experiment addresses Carbonic anhydrase 7 (Homo sapiens, UniProt P43166). Briefly: Inhibition of human CA7 preincubated for 15 mins by phenol red dye based stopped flow CO2 hydration assay.
Another experiment addresses Carbonic anhydrase 2 (Homo sapiens, UniProt P00918). Briefly: Inhibition of human CA2 preincubated for 15 mins by phenol red dye based stopped flow CO2 hydration assay.
Experiment [4] has as its system Mus musculus. Briefly: Antihyperalgesic activity in CFA induced CD-1 albino mouse assessed as inhibition of mechanical hyperalgesia by measuring paw withdrawal latency at 330 mg/kg, po measured after 20 to 100 mins by paw pressure test. Type of experiment: functional, organism-based. To be noted: time 20-100 min. An outline of the steps:
as §3

Experiment [5] concerns Mus musculus. Description: Antihyperalgesic activity in CFA induced CD-1 albino mouse assessed as inhibition of thermal hyperalgesia by measuring licking latency at 220 mg/kg, po measured every 20 mins by hot plate test. Type of experiment: functional, organism-based. An outline of the steps:
as §1

The target in the next experiment is Carbonic anhydrase 9 (Homo sapiens, UniProt Q16790). Briefly: Inhibition of human CA9 preincubated for 15 mins by phenol red dye based stopped flow CO2 hydration assay.
A further experiment has as its target Carbonic anhydrase 1 (Homo sapiens, UniProt P00915). Briefly: Inhibition of human CA1 preincubated for 15 mins by phenol red dye based stopped flow CO2 hydration assay.
The test system of experiment [6] is Mus musculus. Briefly: Antihyperalgesic activity in CFA induced CD-1 albino mouse assessed as inhibition of mechanical allodynia by measuring paw withdrawal threshold at 220 mg/kg, po measured every 20 mins by von frey test. Type of experiment: functional, organism-based. The essentials:
as §2

The subject of experiment [7] is Mus musculus. Briefly: Antihyperalgesic activity in CFA induced CD-1 albino mouse assessed as inhibition of thermal hyperalgesia by measuring licking latency at 50 to 200 mg/kg, po measured after 80 mins by hot plate test. Type of experiment: functional, organism-based. To be noted: dose 50-200 mg/kg. The essentials: as §1
The subject of experiment [8] is Mus musculus. Briefly: Antihyperalgesic activity in po dosed CFA induced CD-1 albino mouse assessed as inhibition of mechanical allodynia by measuring paw withdrawal threshold measured every 20 mins by von frey test. Type of experiment: functional, organism-based. To be noted: dose 50-200 mg/kg. The essentials: as §2
The subject of experiment [9] is Mus musculus. Briefly: Antihyperalgesic activity in CFA induced CD-1 albino mouse assessed as inhibition of mechanical allodynia by measuring paw withdrawal threshold at 50 to 200 mg/kg, po measured after 80 mins by von frey test. Type of experiment: functional, organism-based. To be noted: dose 50-200 mg/kg. The essentials:
as §2

For experiment [10], the system named is Mus musculus. Briefly: Antihyperalgesic activity in po dosed CFA induced CD-1 albino mouse assessed as inhibition of thermal hyperalgesia by measuring licking latency measured every 20 mins by hot plate test. Type of experiment: functional, organism-based. To be noted: dose 50-200 mg/kg. An outline of the steps: as §1
Experiment [11] has as its system Mus musculus. Description: Antihyperalgesic activity in CFA induced CD-1 albino mouse assessed as inhibition of mechanical allodynia by measuring paw withdrawal threshold at 50 to 200 mg/kg, po measured after 40 mins by von frey test. Type of experiment: functional, organism-based. To be noted: dose 50-200 mg/kg. An outline of the steps: as §2
Experiment [12] relates to Mus musculus. Briefly: Antihyperalgesic activity in CFA induced CD-1 albino mouse assessed as inhibition of mechanical hyperalgesia by measuring paw withdrawal latency at 50 to 200 mg/kg, po measured after 40 mins by paw pressure test. Type of experiment: functional, organism-based. To be noted: dose 50-200 mg/kg. An outline of the steps: as §3
In experiment [13] the test system is Mus musculus. Briefly: Antihyperalgesic activity in po dosed CFA induced CD-1 albino mouse assessed as inhibition of mechanical hyperalgesia by measuring paw withdrawal latency measured every 20 mins by paw pressure test. Type of experiment: functional, organism-based. To be noted: dose 50-200 mg/kg. An outline of the steps: as §3
Experiment [14] deals with Mus musculus. Description: Antihyperalgesic activity in CFA induced CD-1 albino mouse assessed as inhibition of mechanical hyperalgesia by measuring paw withdrawal latency at 50 to 200 mg/kg, po measured after 80 mins by paw pressure test. Type of experiment: functional, organism-based. To be noted: dose 50-200 mg/kg. An outline of the steps:
as §3

Experiment [15] deals with Mus musculus. Description: Antihyperalgesic activity in CFA induced CD-1 albino mouse assessed as inhibition of thermal hyperalgesia by measuring licking latency at 50 to 200 mg/kg, po measured after 40 mins by hot plate test. Type of experiment: functional, organism-based. To be noted: dose 50-200 mg/kg. The essentials:
as §1

Experiment [16] deals with Mus musculus. Briefly: Antihyperalgesic activity in CFA induced CD-1 albino mouse assessed as increase in pain threshold by measuring licking latency at 405 mg/kg, po measured after 40 mins by hot plate test. Type of experiment: functional, organism-based. An outline of the steps:
(§4)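 Mice received an intraplantar CFA injection, and vehicle-treated animals served as controls. Thermal hyperalgesia was measured by hot plate as time in s to the first hind-paw licking. Readings were taken before dosing and every 20 min afterwards. Values are the mean of 6 mice from 2 experimental sets.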

In experiment [17] the test system is Mus musculus. Briefly: Antihyperalgesic activity in CFA induced CD-1 albino mouse assessed as increase in pain threshold by measuring paw withdrawal latency at 405 mg/kg, po measured after 40 mins by von frey test. Type of experiment: functional, organism-based.
The subject of experiment [18] is Mus musculus. Description: Antihyperalgesic activity in CFA induced CD-1 albino mouse assessed as inhibition of mechanical hyperalgesia by measuring paw withdrawal latency at 270 to 405 mg/kg, po measured every 20 mins by paw pressure test. Type of experiment: functional, organism-based. To be noted: dose 270-405 mg/kg. An outline of the steps: (§5)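 Inflammatory pain was induced by intraplantar CFA, with vehicle-treated controls. Mechanical hyperalgesia was measured by paw pressure test as paw withdrawal latency (s), before dosing and every 20 min after. Values are the mean of 6 mice from 2 experimental sets.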

Experiment [19] has as its system Mus musculus. Description: Antihyperalgesic activity in CFA induced CD-1 albino mouse assessed as increase in pain threshold by measuring paw withdrawal latency at 405 mg/kg, po measured after 40 mins by paw pressure test. Type of experiment: functional, organism-based. The essentials: as §5
Experiment [20] deals with Mus musculus. Briefly: Antihyperalgesic activity in CFA induced CD-1 albino mouse assessed as increase in pain threshold by measuring paw withdrawal latency at 270 mg/kg, po measured after 40 mins by paw pressure test. Type of experiment: functional. An outline of the steps:
as §5

Experiment [21] deals with Mus musculus. Description: Antihyperalgesic activity in CFA induced CD-1 albino mouse assessed as increase in pain threshold by measuring licking latency at 270 mg/kg, po measured after 40 mins by hot plate test. Type of experiment: functional, organism-based. The essentials: as §4
Experiment [22] deals with Mus musculus. Description: Antihyperalgesic activity in CFA induced CD-1 albino mouse assessed as increase in pain threshold by measuring paw withdrawal latency at 270 mg/kg, po measured after 40 mins by von frey test. Type of experiment: functional. The essentials: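 Intraplantar CFA was used to induce inflammatory pain in mice, with vehicle-treated controls. Mechanical allodynia was measured by Von Frey test as the weight (g) tolerated on the paw, before dosing and every 20 min after. Values are the mean of 6 mice from 2 experimental sets.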

The subject of experiment [23] is Mus musculus. Description: Antihyperalgesic activity in CFA induced CD-1 albino mouse assessed as inhibition of mechanical allodynia by measuring paw withdrawal threshold at 270 to 405 mg/kg, po measured every 20 mins by von frey test. To be noted: dose 270-405 mg/kg. Type of experiment: functional, organism-based.

Calls of active or inactive are those of the source. Bounds are passed on as bounds.

Chain of Carbonic anhydrase 7 (P43166 whole entry): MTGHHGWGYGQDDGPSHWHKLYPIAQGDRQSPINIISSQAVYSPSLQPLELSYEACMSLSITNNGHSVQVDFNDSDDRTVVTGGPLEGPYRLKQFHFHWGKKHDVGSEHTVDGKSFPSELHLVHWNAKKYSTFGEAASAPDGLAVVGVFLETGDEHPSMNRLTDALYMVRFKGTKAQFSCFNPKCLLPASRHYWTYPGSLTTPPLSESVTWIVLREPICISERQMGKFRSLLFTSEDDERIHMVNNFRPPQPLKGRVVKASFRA
Chain of Carbonic anhydrase 1 (P00915 whole entry): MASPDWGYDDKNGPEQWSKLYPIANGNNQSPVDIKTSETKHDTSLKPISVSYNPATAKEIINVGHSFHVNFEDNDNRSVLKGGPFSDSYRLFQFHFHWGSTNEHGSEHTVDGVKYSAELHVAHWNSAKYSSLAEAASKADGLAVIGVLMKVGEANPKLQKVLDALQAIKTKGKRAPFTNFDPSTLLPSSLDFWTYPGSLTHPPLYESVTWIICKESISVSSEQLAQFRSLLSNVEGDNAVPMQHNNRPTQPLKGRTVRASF
Chain of Carbonic anhydrase 12 (O43570 whole entry): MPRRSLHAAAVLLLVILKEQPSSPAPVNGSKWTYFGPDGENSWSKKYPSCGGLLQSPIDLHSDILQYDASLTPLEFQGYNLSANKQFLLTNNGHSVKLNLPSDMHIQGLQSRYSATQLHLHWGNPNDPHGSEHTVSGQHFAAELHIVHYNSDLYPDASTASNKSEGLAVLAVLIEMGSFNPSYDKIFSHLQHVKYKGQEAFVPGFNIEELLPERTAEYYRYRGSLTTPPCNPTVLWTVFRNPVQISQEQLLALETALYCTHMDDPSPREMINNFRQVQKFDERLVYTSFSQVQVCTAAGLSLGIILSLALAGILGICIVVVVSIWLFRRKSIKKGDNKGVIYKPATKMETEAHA

As usually defined, the Ki is the dissociation constant of the complex between target and ligand, obtained from inhibition or displacement. A lower Ki goes with a stronger hold on the target. In the case of `CC(=O)Sc1ccccc1C(=O)O`, the Ki stood at 14 µM on Carbonic anhydrase 12; 77.3 µM at Carbonic anhydrase 4; 18.5 µM at Carbonic anhydrase 7; 64.3 µM on Carbonic anhydrase 2; 10.9 µM on Carbonic anhydrase 9; 72.5 µM on Carbonic anhydrase 1. Also, the outcome with Mus musculus [1], in the experiment with Mus musculus [2], in the experiment with Mus musculus [3], with Mus musculus [4], with Mus musculus [5] and with Mus musculus [6] was Active.

In the case of `CC(=O)Oc1ccccc1C(=O)O` [ASPIRIN], the outcome in the experiment with Mus musculus [7], in the experiment on Mus musculus [9] and with Mus musculus [14] was inactive. For the same molecule, the Activity entry with Mus musculus [8], in the experiment on Mus musculus [10] and with Mus musculus [13] was “Dose-Dependent Effect” in each case. In addition, the Ki on Carbonic anhydrase 12, on Carbonic anhydrase 4, at Carbonic anhydrase 7, on Carbonic anhydrase 9 and at Carbonic anhydrase 1 was greater than 100 µM throughout. Besides, the outcome in the experiment with Mus musculus [11], in the experiment on Mus musculus [12] and in the experiment on Mus musculus [15] was Active.

`CC(=O)[Se]c1ccccc1C(=O)O`: the outcome in the experiment with Mus musculus [16], in the experiment with Mus musculus [17] and in the experiment with Mus musculus [19] was inactive. Also, the Ki worked out at 8.2 µM on Carbonic anhydrase 12; 48 µM on Carbonic anhydrase 4; 5.2 µM at Carbonic anhydrase 7; 32 µM on Carbonic anhydrase 2; 1.4 µM at Carbonic anhydrase 9; 5.2 µM at Carbonic anhydrase 1. Besides, the outcome in the experiment on Mus musculus [18], in the experiment with Mus musculus [21] and in the experiment with Mus musculus [23] was Active. In addition, the Activity in the experiment on Mus musculus [20] and with Mus musculus [22] was greater than 50% throughout.

The values are drawn from ChEMBL document CHEMBL5614453 (ACS Med Chem Lett, 2024).
